This note sets out measurements from ChEMBL document CHEMBL1125684, “Novel site-directed affinity ligands for GABA-gated chloride channels: synthesis, characterization, and molecular modeling of 1-(isothiocyanatophenyl)-4-tert-butyl-2,6,7-trioxabicyclo[2.2.2]octanes ” (J Med Chem, 1991).

Each structure is given as a SMILES string.

The target in assay [1] is T1, GABA-A receptor; anion channel (Rattus norvegicus) (UniProt O09028+P15431+P18506+P18508+P19969+P20236+P23574+P23576+P28471+P28473+P30191+P62813+P63079+P63138+Q91ZM7+Q9ES14). Nature of the assay: Displacement of [35S]TBPS binding to rat cortical homogenates (control). The method in brief:
(§1)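 Cortical homogenate (twice-washed, 1:15) pretreated 1 h on ice with acylator (60 nM or 600–2400 nM) plus 200 mM NaCl. It was then washed five times by centrifugation in pH 7.4 phosphate/100 mM NaCl and resuspended chloride-free. Saturation binding used 2–5 nM [35S]TBPS with 0–160 nM unlabeled TBPS, 200 mM NaCl, 2 h at 25 °C. Nonspecific binding was defined by 20 µM picrotoxinin. Kd and Bmax came from Scatchard plots, mean of 3–5 experiments.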
(In general: Loss of bound radioactivity is the signal in a displacement assay; it reports binding, not function.)

The target of assay [2] is GABA-A receptor; anion channel. Kind of assay: Apparent affinity by displacement of pre-incubated [35S]-TBPS from rat cortical homogenates (control). The method in brief:
as §1

For assay [3], the target named is T1, GABA-A receptor; anion channel (Rattus norvegicus). Kind of assay: Displacement of [35S]TBPS binding to rat cortical homogenates at 2400 nM. The method in brief: as §1
Assay [4] has as its target GABA-A receptor; anion channel. Nature of the assay: Apparent affinity by displacement of preincubated [35S]TBPS from rat cortical homogenates at 2400 nM. The method in brief:
as §1

For assay [5], the target named is GABA-A receptor; anion channel. Nature of the assay: Inhibition of [35S]-TBPS binding to rat cortical membranes after 60 minute pre-incubation with radioligand. In kind it is cell membranes, Membrane. The method in brief:
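Washed cortical homogenate was incubated with 5 nM [35S]TBPS for 60 min before acylator was added, in pH 7.4 potassium phosphate with 200 mM NaCl at 25 °C. Bound radioligand was collected by GF/B filtration and counted by scintillation. Nonspecific binding was defined by 20 µM picrotoxinin. Inhibition was expressed as percent of control binding without acylator; N ≥ 1.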

Assay [6] addresses GABA-A receptor; anion channel. Nature of the assay: Apparent affinity by displacement of preincubated [35S]TBPS from rat cortical homogenates at 1200 nM. The method in brief:
as §1

The target in assay [7] is GABA-A receptor; anion channel. Nature of the assay: Apparent affinity by displacement of pre-incubated [35S]-TBPS from rat cortical homogenates at 600 nM. The method in brief: as §1
Assay [8] concerns the target GABA-A receptor; anion channel. Kind of assay: Inhibition of [35S]TBPS binding to rat cortical membranes. In kind it is cell membranes, Membrane. The method in brief: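 Coincubation: 5 nM [35S]TBPS and acylator (5–1000 nM or 50–10000 nM, depending on ligand) were added simultaneously to washed cortical homogenate. Incubation was in pH 7.4 potassium phosphate with 200 mM NaCl, 2 h at 25 °C. Binding was read by filtration and scintillation, with nonspecific binding defined by 20 µM picrotoxinin. Inhibition was taken as percent of control; N ≥ 3.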

For assay [9], the target named is GABA-A receptor; anion channel. Kind of assay: Apparent affinity by displacement of preincubated [35S]-TBPS from rat cortical homogenates at 1500 nM. The method in brief: as §1
Assay [10] has as its target T1, GABA-A receptor; anion channel (Rattus norvegicus). Kind of assay: Displacement of [35S]TBPS binding to rat cortical homogenates at 1500 nM. The method in brief: as §1
The target is the same in assay [11]. Kind of assay: Displacement of [35S]TBPS binding to rat cortical homogenates at 1200 nM. The method in brief:
as §1

Assay [12] shares this target. Nature of the assay: Displacement of [35S]TBPS binding to rat cortical homogenates at 600 nM. The method in brief:
as §1

Assay [13] deals with Gamma-aminobutyric acid receptor subunit gamma-1 (Rattus norvegicus) (UniProt P23574). Nature of the assay: Displacement of [35S]TBPS binding to rat cortical homogenates at 60 nM. The method in brief: as §1
For assay [14], the target named is Gamma-aminobutyric acid receptor subunit gamma-1 (Rattus norvegicus, UniProt P23574). Nature of the assay: Apparent affinity by displacement of preincubated [35S]TBPS from rat cortical homogenates at 60 nM. The method in brief: as §1
Chain of Gamma-aminobutyric acid receptor subunit gamma-1 (P23574 whole entry): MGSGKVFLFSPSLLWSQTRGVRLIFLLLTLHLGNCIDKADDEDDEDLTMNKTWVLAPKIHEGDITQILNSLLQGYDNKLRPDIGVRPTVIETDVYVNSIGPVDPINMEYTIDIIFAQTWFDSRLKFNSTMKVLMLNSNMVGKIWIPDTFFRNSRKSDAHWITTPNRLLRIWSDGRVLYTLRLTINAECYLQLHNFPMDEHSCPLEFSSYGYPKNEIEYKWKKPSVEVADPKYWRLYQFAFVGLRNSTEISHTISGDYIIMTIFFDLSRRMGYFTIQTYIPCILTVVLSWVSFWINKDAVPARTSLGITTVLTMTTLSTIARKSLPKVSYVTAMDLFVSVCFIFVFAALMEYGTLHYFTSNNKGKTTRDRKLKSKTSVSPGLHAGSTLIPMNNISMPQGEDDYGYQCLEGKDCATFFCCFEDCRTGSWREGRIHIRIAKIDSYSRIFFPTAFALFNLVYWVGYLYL

Chain of Gamma-aminobutyric acid receptor subunit gamma-1 (Rattus norvegicus) (P23574 whole entry): as above

Usually IC50 stands for the concentration needed to halve the response being measured. As to `CC(C)(C)C12COC(c3ccccc3N=C=S)(OC1)OC2`, the Bmax in assay [1] worked out at 963 fM assay-1; in assay [3], 1030 fM assay-1; in assay [10], 869 fM assay-1; in [11], 817 fM assay-1; in assay [12], 915 fM assay-1. Further, the Kd came to 46.7 nM in [2]; 58 nM in [4]; 50.7 nM in assay [6]; 57.3 nM in [7]; 56.3 nM in [9]. Also, the IC50 in [5] came to 7500 nM; in [8], 609 nM.

For `CC(C)(C)C12COC(c3cccc(N=C=S)c3)(OC1)OC2`, the Bmax in assay [1] was found to be 1080 fM assay-1; in [3] it was 1010 fM assay-1; in assay [10] it was 928 fM assay-1; in [11] it was 889 fM assay-1; in [12] it was 925 fM assay-1. The Kd in [2] came to 35.3 nM; in assay [4], 73.8 nM; in [6], 51.8 nM; in [7], 44.5 nM; in [9] it was 55.8 nM. Moreover, the IC50 worked out at 5400 nM in [5] and 570 nM in assay [8].

Regarding `CC(C)(C)C12COC(c3ccc(N=C=S)cc3)(OC1)OC2`, the Bmax in [1] worked out at 955 fM assay-1; in [13], 644 fM assay-1. Moreover, the figures for the Kd in [2] and in [14] were 47 nM and 72.2 nM, respectively. Also, the results for the IC50 in [5] and in assay [8] were 90 nM and 62 nM, respectively.
